Measured values taken from ChEMBL document CHEMBL3853270, “Influence of Birch Bark Triterpenes on Keratinocytes and Fibroblasts from Diabetic and Nondiabetic Donors” (2016).
Calls of active or inactive are those of the source. The rule behind the calls is not given here.

Experiments:
Assay type in all cases: functional
Fibroblast [1] = test: Effect on MMP1 mRNA expression levels in non-diabetic adult human primary fibroblasts at 1.96 uM after 6 hrs by qPCR analysis
Summary of the method: (§1)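 Primary dermal fibroblasts from one nondiabetic young, one nondiabetic adult and one diabetic adult donor; 320 000 cells per sample, 6 h at 1.96 or 9.81 μM. RNA measured on a high-throughput qPCR chip. Fold change versus 0.1% DMSO control, four independent experiments, SD, one-way ANOVA with Bonferroni post-test.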

[2] = Effect on wound healing activity in non-diabetic adult human primary keratinocytes assessed as upregulation of IL1RA protein levels at 1.96 uM after 24 hrs by bead-based suspension array analysis; conditions: Keratinocyte
Keratinocyte [3] = test: Effect on transcription factor related gene expression in diabetic adult human primary keratinocytes assessed as JUN mRNA levels at 1.96 uM after 6 hrs by qPCR analysis
Fibroblast [4] = test: Effect on MMP1 mRNA expression levels in diabetic adult human primary fibroblasts at 9.81 uM after 6 hrs by qPCR analysis; summary of the method: as §1
Keratinocyte [5] = test: Effect on growth factor related gene expression in non-diabetic young human primary keratinocytes assessed as GDF15 mRNA levels at 1.96 uM after 6 hrs by qPCR analysis
Summary of the method: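 Primary human keratinocytes (nondiabetic young or adult, diabetic adult donors) were exposed to compound for 6 h, with 0.1% DMSO as solvent control. Total RNA came from 400 000 cells per sample and was assayed on a Fluidigm Biomark high-throughput qPCR chip. Results are fold change vs solvent control, from 2−4 independent experiments on two donors per group, with SD. Groups were compared by one-way ANOVA with Bonferroni post-test.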

Keratinocyte [6] = test: Effect on pro-inflammatory related gene expression in diabetic adult human primary keratinocytes assessed as IL1R1 mRNA levels at 9.81 uM after 6 hrs by qPCR analysis
Keratinocyte [7] = test: Effect on wound healing activity in non-diabetic adult human primary keratinocytes assessed as increase in soluble gp130 part of IL6 receptor protein levels at 1.96 uM after 24 hrs by bead-based suspension array analysis
Keratinocyte [8] = test: Effect on pro-inflammatory related gene expression in non-diabetic adult human primary keratinocytes assessed as IL1B mRNA levels at 1.96 uM after 6 hrs by qPCR analysis
Keratinocyte [9] = test: Effect on chemokines related gene expression in diabetic adult human primary keratinocytes assessed as CXCL10 mRNA levels at 9.81 uM after 6 hrs by qPCR analysis
Keratinocyte [10] = test: Effect on antiinflammatory related gene expression in diabetic adult human primary keratinocytes assessed as NFKBIA mRNA levels at 9.81 uM after 6 hrs by qPCR analysis
Summary of the method: (§2)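 Primary keratinocytes from nondiabetic young and adult and diabetic adult donors; 400 000 cells per sample, 6 h exposure at 1.96 or 9.81 μM. RNA extracted and read on a high-throughput qPCR chip. Results are fold change versus 0.1% DMSO solvent control from 5−7 independent experiments over two donors per group, SD, one-way ANOVA with Bonferroni post-test.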

Fibroblast [11] = test: Effect on pro-inflammatory related gene expression in non-diabetic adult human primary fibroblasts assessed as PTGS2 mRNA levels at 9.81 uM after 6 hrs by qPCR analysis
Fibroblast [12] = test: Effect on transcription factor related gene expression in diabetic adult human primary fibroblasts assessed as JUN mRNA levels at 1.96 uM after 6 hrs by qPCR analysis
[13] = Effect on wound healing activity in non-diabetic adult human primary fibroblasts assessed as upregulation of soluble VCAM1 protein levels at 1.96 uM after 24 hrs by bead-based suspension array analysis; conditions: Fibroblast
Keratinocyte [14] = test: Effect on pro-inflammatory related gene expression in diabetic adult human primary keratinocytes assessed as PTGS2 mRNA levels at 1.96 uM after 6 hrs by qPCR analysis
Fibroblast [15] = test: Effect on antioxidant related gene expression in non-diabetic young human primary fibroblasts assessed as NFE2L2 mRNA levels at 9.81 uM after 6 hrs by qPCR analysis
Fibroblast [16] = test: Effect on growth factors related gene expression in diabetic adult human primary fibroblasts assessed as FGF2 mRNA levels at 1.96 uM after 6 hrs by qPCR analysis
Summary of the method: (§3)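 Primary human dermal fibroblasts (young or adult nondiabetic, adult diabetic donor) were treated for 6 h against a 0.1% DMSO solvent control. RNA from 320 000 cells per sample was measured by Fluidigm Biomark high-throughput qPCR. Values are fold change relative to solvent control, from four independent experiments, with SD. One-way ANOVA with Bonferroni post-test was applied.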

Fibroblast [17] = test: Effect on pro-inflammatory related gene expression in diabetic adult human primary fibroblasts assessed as IL1R1 mRNA levels at 1.96 uM after 6 hrs by qPCR analysis; summary of the method: as §3
[18] = Effect on wound healing activity in non-diabetic adult human primary fibroblasts assessed as upregulation of RANTES protein levels at 1.96 uM after 24 hrs by bead-based suspension array analysis; conditions: Fibroblast
Keratinocyte [19] = test: Effect on pro-inflammatory related gene expression in diabetic adult human primary keratinocytes assessed as TNF mRNA levels at 1.96 uM after 6 hrs by qPCR analysis
Fibroblast [20] = test: Effect on chemokines related gene expression in non-diabetic adult human primary fibroblasts assessed as CCL2 mRNA levels at 1.96 uM after 6 hrs by qPCR analysis
Fibroblast [21] = test: Effect on pro-inflammatory related gene expression in diabetic adult human primary fibroblasts assessed as PTGS2 mRNA levels at 1.96 uM after 6 hrs by qPCR analysis
[22] = Effect on wound healing activity in diabetic adult human primary fibroblasts assessed as upregulation of soluble VCAM1 protein levels at 1.96 uM after 24 hrs by bead-based suspension array analysis; conditions: Fibroblast
Keratinocyte [23] = test: Effect on cellular connection related gene expression in non-diabetic young human primary keratinocytes assessed as CLDN4 mRNA levels at 1.96 uM after 6 hrs by qPCR analysis
Fibroblast [24] = test: Effect on pro-inflammatory related gene expression in diabetic adult human primary fibroblasts assessed as IL6 mRNA levels at 1.96 uM after 6 hrs by qPCR analysis; summary of the method: as §3
Fibroblast [25] = test: Effect on growth factor related gene expression in non-diabetic young human primary fibroblasts assessed as VEGFA mRNA levels at 9.81 uM after 6 hrs by qPCR analysis; summary of the method: as §3
Fibroblast [26] = test: Effect on chemokines related gene expression in non-diabetic adult human primary fibroblasts assessed as IL8 mRNA levels at 1.96 uM after 6 hrs by qPCR analysis
Keratinocyte [27] = test: Effect on chemokines related gene expression in diabetic adult human primary keratinocytes assessed as IL8 mRNA levels at 1.96 uM after 6 hrs by qPCR analysis
Keratinocyte [28] = test: Effect on MMP1 mRNA expression levels in non-diabetic adult human primary keratinocytes at 1.96 uM after 6 hrs by qPCR analysis; summary of the method: as §2
Keratinocyte [29] = test: Effect on cellular connection related gene expression in diabetic adult human primary keratinocytes assessed as CLDN4 mRNA levels at 9.81 uM after 6 hrs by qPCR analysis
Fibroblast [30] = test: Effect on antiinflammatory related gene expression in diabetic adult human primary fibroblasts assessed as NFKBIA mRNA levels at 9.81 uM after 6 hrs by qPCR analysis; summary of the method: as §1

For `C=C(C)[C@@H]1CC[C@]2(CO)CC[C@]3(C)[C@H](CC[C@@H]4[C@@]5(C)CC[C@H](O)C(C)(C)[C@@H]5CC[C@]43C)[C@@H]12` [BETULIN], which “fold change (FC)” value (Fibroblast [1]) is on record?
Its value is 2.1.

What about the Activity [2] of the same compound?
Its Activity is “Active”.

What about the “fold change (FC)” value (Keratinocyte [3]) of the same compound?
The value was 1.2.

And the “fold change (FC)” value (Fibroblast [4])?
Its value is 0.6.

What about the “fold change (FC)” value (Keratinocyte [5]) of the same compound?
Its value is 1.

And the “fold change (FC)” value (Keratinocyte [6])?
Its value is 0.9.

And the Activity (Keratinocyte [7])?
Its Activity is “Active”.

And the “fold change (FC)” value (Keratinocyte [8])?
The value was 0.8.

What about the “fold change (FC)” value (Keratinocyte [9]) of the same compound?
The value was 12.1.

What about the “fold change (FC)” value (Keratinocyte [10]) of the same compound?
The value was 2.

What about the “fold change (FC)” value (Fibroblast [11]) of the same compound?
The value was 179.

What about the “fold change (FC)” value (Fibroblast [12]) of the same compound?
The value was 1.3.

And the Activity [13]?
The Activity was “Active”.

And the “fold change (FC)” value (Keratinocyte [14])?
Its value is 1.3.

And the “fold change (FC)” value (Fibroblast [15])?
Its value is 1.4.

And the “fold change (FC)” value (Fibroblast [16])?
The value was 2.

What about the “fold change (FC)” value (Fibroblast [17]) of the same compound?
The value was 1.7.

And the Activity [18]?
Its Activity is “Active”.

What about the “fold change (FC)” value (Keratinocyte [19]) of the same compound?
The value was 5.3.

What about the “fold change (FC)” value (Fibroblast [20]) of the same compound?
The value was 171.

And the “fold change (FC)” value (Fibroblast [21])?
Its value is 4.1.

What about the Activity [22] of the same compound?
The Activity was “Active”.

And the “fold change (FC)” value (Keratinocyte [23])?
The value was 1.5.

What about the “fold change (FC)” value (Fibroblast [24]) of the same compound?
Its value is 14.9.

What about the “fold change (FC)” value (Fibroblast [25]) of the same compound?
The value was 2.

What about the “fold change (FC)” value (Fibroblast [26]) of the same compound?
The value was 702.

And the “fold change (FC)” value (Keratinocyte [27])?
The value was 16.5.

And the “fold change (FC)” value (Keratinocyte [28])?
The value was 1.

And the “fold change (FC)” value (Keratinocyte [29])?
Its value is 2.1.

What about the “fold change (FC)” value (Fibroblast [30]) of the same compound?
Its value is 1.4.
